In ChEMBL document CHEMBL1134835, “Analogues of prazosin that bear a benextramine-related polyamine backbone exhibit different antagonism toward alpha1-adrenoreceptor subtypes” (J Med Chem, 2001):

What was measured:
[1] = target: T1, Alpha-1D adrenergic receptor (Rattus norvegicus) (UniProt P23944); settings: Thoracic aorta
T1 sequence (whole entry): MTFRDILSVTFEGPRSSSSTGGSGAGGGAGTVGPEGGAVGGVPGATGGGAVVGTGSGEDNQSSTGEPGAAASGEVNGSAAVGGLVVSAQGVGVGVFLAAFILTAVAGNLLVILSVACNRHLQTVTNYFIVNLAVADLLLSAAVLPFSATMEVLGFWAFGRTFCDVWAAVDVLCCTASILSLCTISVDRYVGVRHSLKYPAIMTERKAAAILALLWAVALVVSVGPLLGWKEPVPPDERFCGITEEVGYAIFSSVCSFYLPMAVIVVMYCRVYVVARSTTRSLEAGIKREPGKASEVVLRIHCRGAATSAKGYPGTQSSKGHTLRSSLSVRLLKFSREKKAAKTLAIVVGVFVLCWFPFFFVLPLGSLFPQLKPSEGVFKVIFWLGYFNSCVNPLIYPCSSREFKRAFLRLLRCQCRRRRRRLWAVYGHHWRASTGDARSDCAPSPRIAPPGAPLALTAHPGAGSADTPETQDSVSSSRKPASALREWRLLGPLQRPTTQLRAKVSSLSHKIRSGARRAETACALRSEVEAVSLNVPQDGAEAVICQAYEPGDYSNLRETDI

[2] = target: T2, Alpha-1A adrenergic receptor (Rattus norvegicus) (UniProt P43140)
T2 sequence (whole entry): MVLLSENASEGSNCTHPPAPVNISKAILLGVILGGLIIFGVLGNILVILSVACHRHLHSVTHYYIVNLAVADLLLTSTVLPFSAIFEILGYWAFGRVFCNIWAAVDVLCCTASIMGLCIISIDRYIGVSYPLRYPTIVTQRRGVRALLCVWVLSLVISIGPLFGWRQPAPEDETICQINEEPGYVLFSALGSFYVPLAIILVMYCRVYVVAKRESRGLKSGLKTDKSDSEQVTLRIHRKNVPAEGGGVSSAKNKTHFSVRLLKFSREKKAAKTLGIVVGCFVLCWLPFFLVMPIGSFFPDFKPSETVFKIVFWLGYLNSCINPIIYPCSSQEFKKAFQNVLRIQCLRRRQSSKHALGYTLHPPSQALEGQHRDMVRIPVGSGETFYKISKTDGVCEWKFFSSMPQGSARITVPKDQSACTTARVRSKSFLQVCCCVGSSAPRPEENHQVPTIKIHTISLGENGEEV

[3] = target: T3, Alpha-1B adrenergic receptor (Rattus norvegicus) (UniProt P15823); settings: Spleen
T3 sequence (whole entry): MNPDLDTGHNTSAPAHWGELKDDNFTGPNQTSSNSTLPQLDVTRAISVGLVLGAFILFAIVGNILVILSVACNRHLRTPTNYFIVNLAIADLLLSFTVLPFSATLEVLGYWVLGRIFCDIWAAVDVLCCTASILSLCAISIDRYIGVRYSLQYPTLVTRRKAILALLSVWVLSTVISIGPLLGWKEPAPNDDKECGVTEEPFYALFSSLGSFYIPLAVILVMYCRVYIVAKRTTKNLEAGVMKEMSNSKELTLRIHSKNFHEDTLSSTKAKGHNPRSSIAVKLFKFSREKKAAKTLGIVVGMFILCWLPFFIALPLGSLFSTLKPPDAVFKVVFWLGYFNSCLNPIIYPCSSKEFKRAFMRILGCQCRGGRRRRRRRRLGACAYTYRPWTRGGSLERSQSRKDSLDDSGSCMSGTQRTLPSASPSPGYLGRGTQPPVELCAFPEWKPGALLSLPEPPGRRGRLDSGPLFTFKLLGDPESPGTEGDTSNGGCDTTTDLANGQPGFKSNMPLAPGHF

[4] = target: T4, Alpha-1B adrenergic receptor (Rattus norvegicus, UniProt P15823); assay: Antagonist affinity [non competitive (irreversible)] at alpha-1B-adrenoceptors on isolated spleen from rat; assay type: functional, tissue-based
T4 sequence (P15823 whole entry): T3 sequence (whole entry)
In short: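 Isolated rat spleen contracted by (-)-phenylephrine, measured isometrically. Cumulative curves run at 30 min intervals, the second taken as control. Antagonist incubated 30 min, washed 30 min, then a new curve. Loss of maximal response expressed as % of control; IC50 estimated from % inhibition vs log molar concentration plots, reported as pIC50 ± SE of n experiments.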

[5] = target: T5, Alpha-1A adrenergic receptor (Rattus norvegicus, UniProt P43140); assay: Antagonist affinity [non competitive (irreversible)] at alpha-1A-adrenoceptors on isolated prostatic Vas deferens from rat; assay type: functional
T5 sequence (P43140 whole entry): T2 sequence (whole entry)
In short: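 Rat vas deferens prostatic portion, equilibrated 60 min with washes every 15 min, primed twice with 10 µM noradrenaline, then a basal noradrenaline concentration-response curve (solutions with 0.05% Na₂S₂O₅). Antagonist 30 min, then 30 min washing, then a new curve. Maximal-response decrease expressed as % of control; IC50 read graphically from % inhibition vs log molar concentration, given as pIC50 ± SE.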

Q: COc1cc2nc(N(C)CCCCCCN(C)C(=O)c3ccccc3CNCCCCCCNCCCCCCNCCCCCCNCc3ccccc3C(=O)N(C)CCCCCCN(C)c3nc(N)c4cc(OC)c(OC)cc4n3)nc(N)c2cc1OC was tested. Which pKb [1] did it give?
A: 8.47

Q: What about the pKb [2] of the same molecule?
A: 8.17

Q: And the pKb [3]?
A: 7.22

Q: How did the pKb [1] turn out when COc1cc2nc(N3CCN(C(=O)c4cccc(CNCCCCCCNCCCCCCNCCCCCCNCc5cccc(C(=O)N6CCN(c7nc(N)c8cc(OC)c(OC)cc8n7)CC6)c5)c4)CC3)nc(N)c2cc1OC was run?
A: 7.43

Q: What about the pKb [2] of the same molecule?
A: 7.29

Q: What about the pKb [3] of the same molecule?
A: 6.5

Q: Which pKb [1] does the source give for COc1cc2nc(N3CCN(C(=O)c4ccc(C=O)cc4)CC3)nc(N)c2cc1OC here?
A: 8.38

Q: What about the pKb [2] of the same molecule?
A: 7.59

Q: And the pKb [3]?
A: 6.95

Q: COc1cccc(C(=O)N2CCN(c3nc(N)c4cc(OC)c(OC)cc4n3)CC2)c1 was tested. Which pKb [1] did it give?
A: 7.46

Q: What about the pKb [2] of the same molecule?
A: 7.87

Q: And the pKb [3]?
A: 7.84

Q: For COc1cc2nc(N3CCN(C(=O)c4ccc(CNCCCCCCNCCSSCCNCCCCCCNCc5ccc(C(=O)N6CCN(c7nc(N)c8cc(OC)c(OC)cc8n7)CC6)cc5)cc4)CC3)nc(N)c2cc1OC, which IC50 [4] is on record?
A: 41.7 µM

Q: And the IC50 [5]?
A: 2 µM

Q: Which results are given for COc1cc2nc(N(C)CCCCCCN(C)C(=O)c3ccc(CNCCCCCCNCCSSCCNCCCCCCNCc4ccc(C(=O)N(C)CCCCCCN(C)c5nc(N)c6cc(OC)c(OC)cc6n5)cc4)cc3)nc(N)c2cc1OC?
A: IC50 [4]: 2.14 µM; IC50 [5]: 4.68 µM

Q: With COc1cc2nc(N3CCN(C(=O)c4ccccc4OC)CC3)nc(N)c2cc1OC as the molecule, how does the pKb [1] read?
A: 7.76

Q: And the pKb [2]?
A: 7.34

Q: And the pKb [3]?
A: 6.77

Q: Which pKb [1] does the source give for COc1ccc(C(=O)N2CCN(c3nc(N)c4cc(OC)c(OC)cc4n3)CC2)cc1 here?
A: 8.98

Q: And the pKb [2]?
A: 8.46

Q: What about the pKb [3] of the same molecule?
A: 7.74

Q: With COc1cc2nc(N3CCN(C(=O)c4ccccc4CNCCCCCCNCCCCCCNCCCCCCNCc4ccccc4C(=O)N4CCN(c5nc(N)c6cc(OC)c(OC)cc6n5)CC4)CC3)nc(N)c2cc1OC as the molecule, how does the pKb [1] read?
A: 7.94

Q: What about the pKb [2] of the same molecule?
A: 7.74

Q: And the pKb [3]?
A: 6.8

Q: COc1cc2nc(N3CCN(C(=O)c4ccccc4C)CC3)nc(N)c2cc1OC was tested. Which pKb [1] did it give?
A: 7.99

Q: And the pKb [2]?
A: 6.97

Q: And the pKb [3]?
A: 7.33

Q: With COc1cc2nc(N3CCN(C(=O)c4ccco4)CC3)nc(N)c2cc1OC as the molecule, how does the pKb [1] read?
A: 9.71

Q: And the pKb [2]?
A: 8.99

Q: With COc1cc2nc(N(C)CCCCCCN(C)C(=O)c3ccc(CNCCCCCCNCCCCCCNCCCCCCNCc4ccc(C(=O)N(C)CCCCCCN(C)c5nc(N)c6cc(OC)c(OC)cc6n5)cc4)cc3)nc(N)c2cc1OC as the molecule, how does the pKb [1] read?
A: 7.9

Q: And the pKb [2]?
A: 8.53

Q: What about the pKb [3] of the same molecule?
A: 7.56

Q: Which results are given for COc1cc2nc(N3CCN(C(=O)c4ccc(CNCCCCCCNCCCCCCNCCCCCCNCc5ccc(C(=O)N6CCN(c7nc(N)c8cc(OC)c(OC)cc8n7)CC6)cc5)cc4)CC3)nc(N)c2cc1OC?
A: pKb [1]: 7.47; pKb [2]: 6.97; pKb [3]: 7.16

Q: What does the source list for COc1cc2nc(N(C)CCCCCCN(C)C(=O)c3cccc(CNCCCCCCNCCCCCCNCCCCCCNCc4cccc(C(=O)N(C)CCCCCCN(C)c5nc(N)c6cc(OC)c(OC)cc6n5)c4)c3)nc(N)c2cc1OC?
A: pKb [1]: 9.3; pKb [2]: 8.48; pKb [3]: 7.41

Q: Which results are given for COc1cc2nc(N3CCN(C(=O)c4cccc(C)c4)CC3)nc(N)c2cc1OC?
A: pKb [1]: 9.12; pKb [2]: 8.49; pKb [3]: 8.12

Q: What does the source list for COc1cc2nc(N3CCN(C(=O)c4cccc(CNCCCCCCNCCSSCCNCCCCCCNCc5cccc(C(=O)N6CCN(c7nc(N)c8cc(OC)c(OC)cc8n7)CC6)c5)c4)CC3)nc(N)c2cc1OC?
A: IC50 [4]: 55 µM; IC50 [5]: 3.89 µM

Q: COc1cc2nc(N(C)CCCCCCN(C)C(=O)c3ccccc3CNCCCCCCNCCSSCCNCCCCCCNCc3ccccc3C(=O)N(C)CCCCCCN(C)c3nc(N)c4cc(OC)c(OC)cc4n3)nc(N)c2cc1OC was tested. Which IC50 [4] did it give?
A: 1.86 µM

Q: And the IC50 [5]?
A: 1.86 µM

Q: With COc1cc2nc(N3CCN(C(=O)c4ccccc4CNCCCCCCNCCSSCCNCCCCCCNCc4ccccc4C(=O)N4CCN(c5nc(N)c6cc(OC)c(OC)cc6n5)CC4)CC3)nc(N)c2cc1OC as the molecule, how does the IC50 [4] read?
A: 5.13 µM

Q: And the IC50 [5]?
A: 5.01 µM

Q: COc1cc2nc(N3CCN(C(=O)c4cccc(C(F)(F)F)c4)CC3)nc(N)c2cc1OC was tested. Which pKb [1] did it give?
A: 8.38

Q: What about the pKb [2] of the same molecule?
A: 7.49

Q: What about the pKb [3] of the same molecule?
A: 7.16

Q: Which pKb [1] does the source give for COc1cc2nc(N3CCN(C(=O)c4cccc(C=O)c4)CC3)nc(N)c2cc1OC here?
A: 8.07

Q: And the pKb [2]?
A: 7.79

Q: And the pKb [3]?
A: 6.92

Q: With COc1cc2nc(N3CCN(C(=O)c4ccccc4)CC3)nc(N)c2cc1OC as the molecule, how does the pKb [1] read?
A: 8.86

Q: And the pKb [2]?
A: 7.66

Q: And the pKb [3]?
A: 7.44

Q: Which pKb [1] does the source give for COc1cc2nc(N3CCN(C(=O)c4ccc(C)cc4)CC3)nc(N)c2cc1OC here?
A: 8.91

Q: And the pKb [2]?
A: 7.96

Q: And the pKb [3]?
A: 7.67

Q: How did the IC50 [4] turn out when COc1cc2nc(N(C)CCCCCCN(C)C(=O)c3cccc(CNCCCCCCNCCSSCCNCCCCCCNCc4cccc(C(=O)N(C)CCCCCCN(C)c5nc(N)c6cc(OC)c(OC)cc6n5)c4)c3)nc(N)c2cc1OC was run?
A: 1.74 µM

Q: What about the IC50 [5] of the same molecule?
A: 0.0457 µM

Q: What does the source list for COc1cc2nc(N3CCN(C(=O)c4ccccc4C=O)CC3)nc(N)c2cc1OC?
A: pKb [1]: 7.56; pKb [2]: 6.94; pKb [3]: 6.5

Q: Which pKb [1] does the source give for COc1cc2nc(N3CCN(C(=O)c4ccc(C(F)(F)F)cc4)CC3)nc(N)c2cc1OC here?
A: 8.31

Q: And the pKb [2]?
A: 7.43

Q: And the pKb [3]?
A: 7.45

Q: Which pKb [1] does the source give for COc1cc2nc(N3CCN(C(=O)c4ccccc4C(F)(F)F)CC3)nc(N)c2cc1OC here?
A: 8.31

Q: And the pKb [2]?
A: 6.43

Q: And the pKb [3]?
A: 6.55
